Assays:
[1] = target: Aurora kinase B/Inner centromere protein (Homo sapiens, UniProt Q96GD4); assay: Inhibition of AURKB/INCENP (unknown origin) preincubated for 15 mins prior to ATP addition by FRET-based homogenous assay; format: protein-complex assay
In short: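 The enzyme was AURKB/INCENP in a FRET-based homogeneous assay run to kit specifications, with ATP at 128 μM. […] Each IC50 came from a single determination, reported with its standard fitting error.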

Cytochrome P450 3A4 = Cytochrome P450 3A4 (Homo sapiens, UniProt P08684); assay: Inhibition of human CYP3A4 using BFC as substrate preincubated for 10 mins followed by enzyme/substrate addition measured after 30 mins by fluorescence assay; format: ADME
[2] = Half life in rat liver microsomes at 1 uM by LC-MS analysis; format: ADME; settings: liver microsomes
[3] = Antitumor activity against human HCT116 cells xenografted in athymic CD1 nude mouse assessed as tumor growth inhibition at 35 mg/kg, po qd administered for 21 days measured 3 times per week during compound dosing relative to vehicle-treated control; format: functional; settings: HCT-116, 504 h, read-out: TGI
In short: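 HCT116 cells (5 million) were injected subcutaneously into the right flank of 6–8 week old female athymic CD-1 nude mice. At a mean tumor volume of 80–120 mm³, mice were randomized (n = 8). Tumors were measured three times weekly, volume x²y/2, and TGI was taken against vehicle.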

[4] = target: Mast/stem cell growth factor receptor Kit (Homo sapiens, UniProt P10721, V560G); assay: Inhibition of human cKit V560G mutant by millipore radiometric assay
In short: (§1)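 Radiometric profiling against a 278-kinase panel was done with ATP at Km. Half-maximal inhibitory concentrations were then determined for the kinases most inhibited.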

[5] = target: Muscle, skeletal receptor tyrosine-protein kinase (Homo sapiens, UniProt O15146); assay: Inhibition of human MuSK by millipore radiometric assay; in short: as §1
Aurora kinase A = target: T1, Aurora kinase A (Homo sapiens, UniProt O14965); assay: Inhibition of AURKA (unknown origin) transfected in human HCT116 cells after 4 hrs by near infrared imager analysis; format: cell-based, HCT-116
T1 sequence (O14965 whole entry): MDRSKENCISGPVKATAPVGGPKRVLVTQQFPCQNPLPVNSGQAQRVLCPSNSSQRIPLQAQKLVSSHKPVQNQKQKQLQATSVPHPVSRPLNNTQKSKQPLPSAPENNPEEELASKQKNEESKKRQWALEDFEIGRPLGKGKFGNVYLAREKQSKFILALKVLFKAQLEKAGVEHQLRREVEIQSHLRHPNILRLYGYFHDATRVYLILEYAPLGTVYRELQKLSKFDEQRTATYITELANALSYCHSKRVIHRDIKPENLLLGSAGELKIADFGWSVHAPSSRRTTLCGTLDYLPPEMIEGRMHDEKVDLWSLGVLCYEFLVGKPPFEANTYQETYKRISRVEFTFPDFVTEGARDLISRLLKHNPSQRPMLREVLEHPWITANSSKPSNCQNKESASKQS
In short: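 HCT116 cells transfected with wild-type TTK were arrested with nocodazole (200 ng/mL, 17 h). They were pretreated with MG132 (15 μM, 30 min), then exposed to compound or DMSO for 4 h. Blots were probed for phospho-TTK (Thr12/Ser15), phospho-Aurora A (Thr288)/B (Thr232), TTK and GAPDH. Bands were quantified by near-infrared imaging, and EC50 was fitted.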

BT-474 = assay: Cytotoxicity against human BT474 cells after 5 days by sulforhodamine B assay; format: functional; settings: BT-474, 120 h
In short: (§2)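 Cancer lines were seeded at 800–6000 cells per well according to growth rate, 24 h before compound overlay. After culture, cells were fixed in situ and stained with sulforhodamine B. GI50 values were derived by curve fitting.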

[6] = Cytotoxicity against human SKBR3 cells after 5 days by sulforhodamine B assay; format: functional; settings: SK-BR-3, 120 h; in short: as §2
MCF7 = assay: Cytotoxicity against human MCF7 cells after 5 days by sulforhodamine B assay; format: functional; settings: MCF7, 120 h; in short: as §2
SW48 = assay: Cytotoxicity against human SW48 cells after 5 days by sulforhodamine B assay; format: functional; settings: SW48, 120 h; in short: as §2
[7] = Cytotoxicity against human PC3 cells after 5 days by sulforhodamine B assay; format: functional; settings: PC-3, 120 h; in short: as §2

Sequence of Cytochrome P450 3A4 (P08684 whole entry): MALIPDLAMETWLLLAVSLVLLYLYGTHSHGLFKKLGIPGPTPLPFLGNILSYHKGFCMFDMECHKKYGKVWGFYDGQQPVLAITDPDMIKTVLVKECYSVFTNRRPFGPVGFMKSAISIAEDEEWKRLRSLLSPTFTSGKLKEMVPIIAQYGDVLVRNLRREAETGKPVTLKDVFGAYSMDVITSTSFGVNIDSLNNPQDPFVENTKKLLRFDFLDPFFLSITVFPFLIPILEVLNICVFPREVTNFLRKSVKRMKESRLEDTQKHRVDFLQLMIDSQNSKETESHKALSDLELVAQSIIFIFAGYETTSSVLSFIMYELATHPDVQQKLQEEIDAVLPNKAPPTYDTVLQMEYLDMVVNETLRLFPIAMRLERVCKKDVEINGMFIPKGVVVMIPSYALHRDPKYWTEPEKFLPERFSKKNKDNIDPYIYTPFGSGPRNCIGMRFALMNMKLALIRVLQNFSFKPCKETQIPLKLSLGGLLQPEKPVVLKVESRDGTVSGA
Sequence of Aurora kinase B/Inner centromere protein (Q96GD4 whole entry): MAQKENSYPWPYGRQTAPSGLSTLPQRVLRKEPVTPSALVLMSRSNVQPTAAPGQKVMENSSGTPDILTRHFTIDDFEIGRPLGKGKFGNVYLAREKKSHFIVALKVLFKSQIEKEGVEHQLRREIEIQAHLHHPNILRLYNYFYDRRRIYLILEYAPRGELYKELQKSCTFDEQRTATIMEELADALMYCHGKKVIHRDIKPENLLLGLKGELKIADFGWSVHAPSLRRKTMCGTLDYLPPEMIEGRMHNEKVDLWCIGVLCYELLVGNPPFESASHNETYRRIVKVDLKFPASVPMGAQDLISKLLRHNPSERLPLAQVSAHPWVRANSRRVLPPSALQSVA
Sequence of Aurora kinase B/Inner centromere protein (Q9NQS7 whole entry, further chain): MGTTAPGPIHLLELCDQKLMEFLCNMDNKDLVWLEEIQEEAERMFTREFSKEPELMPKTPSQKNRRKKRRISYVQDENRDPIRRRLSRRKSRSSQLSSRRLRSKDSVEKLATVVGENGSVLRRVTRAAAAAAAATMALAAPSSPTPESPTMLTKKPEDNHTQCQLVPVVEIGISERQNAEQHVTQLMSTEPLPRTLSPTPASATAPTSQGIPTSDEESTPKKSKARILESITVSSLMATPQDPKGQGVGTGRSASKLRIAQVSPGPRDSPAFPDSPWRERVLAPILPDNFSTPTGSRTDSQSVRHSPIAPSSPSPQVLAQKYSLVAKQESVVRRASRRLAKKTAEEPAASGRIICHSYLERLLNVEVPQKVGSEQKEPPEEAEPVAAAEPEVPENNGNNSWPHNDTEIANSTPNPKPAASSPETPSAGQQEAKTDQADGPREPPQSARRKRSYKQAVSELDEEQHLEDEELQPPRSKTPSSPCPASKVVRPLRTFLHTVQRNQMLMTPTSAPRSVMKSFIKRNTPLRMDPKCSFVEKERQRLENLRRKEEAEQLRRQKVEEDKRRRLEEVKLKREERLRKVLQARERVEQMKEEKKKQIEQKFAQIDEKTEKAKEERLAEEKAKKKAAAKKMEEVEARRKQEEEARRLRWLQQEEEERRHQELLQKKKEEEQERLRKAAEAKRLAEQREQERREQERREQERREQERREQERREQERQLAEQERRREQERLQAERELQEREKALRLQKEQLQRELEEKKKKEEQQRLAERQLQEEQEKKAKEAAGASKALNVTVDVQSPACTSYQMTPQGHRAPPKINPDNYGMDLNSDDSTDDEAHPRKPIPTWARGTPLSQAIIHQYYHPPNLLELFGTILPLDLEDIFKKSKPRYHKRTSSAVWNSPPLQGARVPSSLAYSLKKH
Sequence of Muscle, skeletal receptor tyrosine-protein kinase (O15146 whole entry): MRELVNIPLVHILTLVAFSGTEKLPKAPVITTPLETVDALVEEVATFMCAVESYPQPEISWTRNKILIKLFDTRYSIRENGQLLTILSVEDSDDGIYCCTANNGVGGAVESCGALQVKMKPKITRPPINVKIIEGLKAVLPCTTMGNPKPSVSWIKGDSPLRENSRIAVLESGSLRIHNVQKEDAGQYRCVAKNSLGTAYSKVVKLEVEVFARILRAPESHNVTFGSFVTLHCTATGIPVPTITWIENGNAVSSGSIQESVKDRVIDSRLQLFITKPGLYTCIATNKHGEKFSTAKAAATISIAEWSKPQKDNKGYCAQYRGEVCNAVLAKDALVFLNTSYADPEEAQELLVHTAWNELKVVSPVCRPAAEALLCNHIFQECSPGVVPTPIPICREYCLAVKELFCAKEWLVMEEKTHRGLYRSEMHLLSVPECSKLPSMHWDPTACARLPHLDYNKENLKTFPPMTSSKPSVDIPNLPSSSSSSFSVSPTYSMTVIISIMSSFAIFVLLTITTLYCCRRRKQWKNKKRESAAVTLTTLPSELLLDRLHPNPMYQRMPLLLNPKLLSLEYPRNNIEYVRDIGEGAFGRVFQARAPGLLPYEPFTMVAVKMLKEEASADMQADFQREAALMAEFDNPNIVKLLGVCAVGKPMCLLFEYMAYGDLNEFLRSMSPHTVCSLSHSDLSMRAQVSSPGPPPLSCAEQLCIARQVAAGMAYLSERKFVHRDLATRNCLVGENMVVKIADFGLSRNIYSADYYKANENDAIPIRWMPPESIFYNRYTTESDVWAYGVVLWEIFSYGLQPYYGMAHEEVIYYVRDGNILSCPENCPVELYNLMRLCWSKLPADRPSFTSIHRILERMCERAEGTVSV
Sequence of Mast/stem cell growth factor receptor Kit (P10721 26-976 V560G limits assumed): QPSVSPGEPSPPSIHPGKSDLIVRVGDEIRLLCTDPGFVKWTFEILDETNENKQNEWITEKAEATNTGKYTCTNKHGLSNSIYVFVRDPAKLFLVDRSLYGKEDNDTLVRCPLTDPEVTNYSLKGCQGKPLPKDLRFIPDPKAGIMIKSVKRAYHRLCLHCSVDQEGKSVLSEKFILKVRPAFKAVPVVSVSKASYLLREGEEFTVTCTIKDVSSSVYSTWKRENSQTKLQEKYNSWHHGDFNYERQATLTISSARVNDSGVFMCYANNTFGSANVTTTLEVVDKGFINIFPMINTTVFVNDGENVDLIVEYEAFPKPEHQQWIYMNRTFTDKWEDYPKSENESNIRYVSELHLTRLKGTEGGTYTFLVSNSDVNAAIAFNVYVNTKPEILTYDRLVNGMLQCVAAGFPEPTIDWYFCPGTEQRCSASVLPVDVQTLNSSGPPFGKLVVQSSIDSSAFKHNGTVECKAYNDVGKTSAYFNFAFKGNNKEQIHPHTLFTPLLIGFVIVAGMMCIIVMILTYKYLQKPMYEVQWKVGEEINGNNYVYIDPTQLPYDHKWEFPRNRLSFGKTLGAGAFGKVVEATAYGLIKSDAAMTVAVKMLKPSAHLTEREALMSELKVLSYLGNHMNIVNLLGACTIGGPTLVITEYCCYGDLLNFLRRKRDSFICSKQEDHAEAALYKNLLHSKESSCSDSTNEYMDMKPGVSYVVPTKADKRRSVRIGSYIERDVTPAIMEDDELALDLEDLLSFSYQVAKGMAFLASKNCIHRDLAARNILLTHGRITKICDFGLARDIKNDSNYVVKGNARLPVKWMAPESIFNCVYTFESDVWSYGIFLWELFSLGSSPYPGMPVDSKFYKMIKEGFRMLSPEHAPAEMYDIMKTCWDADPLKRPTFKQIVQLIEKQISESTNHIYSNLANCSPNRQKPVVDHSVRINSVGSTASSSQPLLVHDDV

**Q.** For O=C(N[C@@H](c1ccccn1)C1CC1)c1ccc2[nH]nc(-c3ccc(N4[C@H]5CC[C@H]4CC(O)C5)cc3)c2c1 (stereo in doubt; 75), which IC50 [1] is on record?
**A.** Its IC50 is 1300 nM.

**Q.** And the IC50 (Cytochrome P450 3A4)?
**A.** The IC50 was 1300 nM.

**Q.** And the half-life at 1 µM [2]?
**A.** The half-life at 1 µM was greater than 1 h.

**Q.** What about the inhibition in vivo at 35 mg/kg [3] of the same molecule?
**A.** The inhibition in vivo at 35 mg/kg was 77%.

**Q.** And the IC50 [4]?
**A.** The IC50 was 490 nM.

**Q.** What about the IC50 [5] of the same molecule?
**A.** The IC50 was 690 nM.

**Q.** What about the EC50 (Aurora kinase A) of the same molecule?
**A.** Its EC50 is greater than 6000 nM.

**Q.** What about the GI50 (BT-474) of the same molecule?
**A.** The GI50 was 15 nM.

**Q.** And the GI50 [6]?
**A.** Its GI50 is 8 nM.

**Q.** And the GI50 (MCF7)?
**A.** The GI50 was 15 nM.

**Q.** What about the GI50 (SW48) of the same molecule?
**A.** Its GI50 is 19 nM.

**Q.** What about the GI50 [7] of the same molecule?
**A.** The GI50 was 60 nM.

Source: ChEMBL document CHEMBL3421533, “The Discovery of Orally Bioavailable Tyrosine Threonine Kinase (TTK) Inhibitors: 3-(4-(heterocyclyl)phenyl)-1H-indazole-5-carboxamides as Anticancer Agents” (J Med Chem, 2015)
